The IC50 is the concentration at which inhibition is half-maximal. Read a high IC50 as weaker potency. The term EC50 denotes the midpoint of the concentration-response curve.

Series [1] addresses Lipoprotein lipase (Bos taurus) (UniProt P11151). The series can be described thus: Inhibition of Lipoprotein lipase in vitro.
Series [2] deals with Mus musculus. As to the kind of experiment: Effect on triglyceride level in C57/BL6 mouse at 60 mg/kg, sc after 1 hr. The class given is functional, organism-based. Further details: dose 60 mg/kg. The conditions noted are these: C57Bl/6. The procedure, abridged:
(§1)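 Male C57Bl/6 mice (≥12 weeks, chow-fed) given peptide subcutaneously in 50 mM mannitol/PBS vehicle. Serum was collected by cardiac puncture at 1 or 3 h, clotted 1 h at room temperature and spun at 10,000g. Serum triglyceride was measured by enzymatic colorimetric assay, with 3–5 animals per dose and time point.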

The subject of series [3] is Plasma. The series can be described thus: Induction of pre-beta HDL formation in human plasma after 2 hrs by ELISA. It is filed as functional, cell-free. In a few lines:
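Increasing peptide concentrations were incubated with normal human plasma at 37 °C for 2 h. Pre-β HDL was quantified by a commercial human pre-β HDL ELISA.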
A general note: In an ELISA, binding on a coated surface is turned into a signal by an enzyme label.

Series [4] deals with Mus musculus. The series can be described thus: Effect on triglyceride level in C57/BL6 mouse at 20 mg/kg, sc after 3 hrs. It is filed as functional, organism-based. Further details: dose 20 mg/kg. The conditions noted are these: C57Bl/6. In a few lines:
as §1

Series [5] relates to Mus musculus. The series can be described thus: Effect on triglyceride level in C57/BL6 mouse at 20 mg/kg, sc after 1 hr. On the set-up: dose 20 mg/kg. It is filed as functional, organism-based. To be noted: C57Bl/6. The procedure, abridged:
as §1

The nature of series [6]: Plasma concentration in C57/BL6 mouse at 60 mg/kg, sc after 3 hrs. The class given is ADME, organism-based, C57Bl/6. Further details: dose 60 mg/kg, route subcutaneous. In a few lines: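 Male C57Bl/6 mice were dosed subcutaneously with peptide in 50 mM mannitol/PBS. Serum was taken by cardiac puncture, and peptide was measured by LC–MS/MS after acetonitrile protein precipitation.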

Series [7] has as its target Phospholipid-transporting ATPase ABCA1 (Mus musculus, UniProt P41233). As to the kind of experiment: Induction of ABCA1-mediated [3H]cholesterol efflux in mouse RAW 264.7 macrophages after 24 hrs.

Active and inactive are the calls of the source. No cut-off for these calls is given here. *1 amine or outer side, *2 acyl side, *3 side chain or, on linkers, in order; H or OH if unused. Where a SMILES comes first, the peptide text is derived from it. [ ]: non-standard residue; d: D form. dGly(6-heptenyl) = C=CCCCCC[C@@H](N)C(=O)O; Ala(5-hexenyl) = C=CCCCCC[C@H](N)C(=O)O; dNle(6-vinyl) = C=CCCCC[C@@H](N)C(=O)O; Gly(octyl) = CCCCCCCC[C@H](N)C(=O)O; X1 = CCCCCCC[C@H](N[*:1])C(=O)[*:2]

Phospholipid-transporting ATPase ABCA1, sequence (P41233 whole entry): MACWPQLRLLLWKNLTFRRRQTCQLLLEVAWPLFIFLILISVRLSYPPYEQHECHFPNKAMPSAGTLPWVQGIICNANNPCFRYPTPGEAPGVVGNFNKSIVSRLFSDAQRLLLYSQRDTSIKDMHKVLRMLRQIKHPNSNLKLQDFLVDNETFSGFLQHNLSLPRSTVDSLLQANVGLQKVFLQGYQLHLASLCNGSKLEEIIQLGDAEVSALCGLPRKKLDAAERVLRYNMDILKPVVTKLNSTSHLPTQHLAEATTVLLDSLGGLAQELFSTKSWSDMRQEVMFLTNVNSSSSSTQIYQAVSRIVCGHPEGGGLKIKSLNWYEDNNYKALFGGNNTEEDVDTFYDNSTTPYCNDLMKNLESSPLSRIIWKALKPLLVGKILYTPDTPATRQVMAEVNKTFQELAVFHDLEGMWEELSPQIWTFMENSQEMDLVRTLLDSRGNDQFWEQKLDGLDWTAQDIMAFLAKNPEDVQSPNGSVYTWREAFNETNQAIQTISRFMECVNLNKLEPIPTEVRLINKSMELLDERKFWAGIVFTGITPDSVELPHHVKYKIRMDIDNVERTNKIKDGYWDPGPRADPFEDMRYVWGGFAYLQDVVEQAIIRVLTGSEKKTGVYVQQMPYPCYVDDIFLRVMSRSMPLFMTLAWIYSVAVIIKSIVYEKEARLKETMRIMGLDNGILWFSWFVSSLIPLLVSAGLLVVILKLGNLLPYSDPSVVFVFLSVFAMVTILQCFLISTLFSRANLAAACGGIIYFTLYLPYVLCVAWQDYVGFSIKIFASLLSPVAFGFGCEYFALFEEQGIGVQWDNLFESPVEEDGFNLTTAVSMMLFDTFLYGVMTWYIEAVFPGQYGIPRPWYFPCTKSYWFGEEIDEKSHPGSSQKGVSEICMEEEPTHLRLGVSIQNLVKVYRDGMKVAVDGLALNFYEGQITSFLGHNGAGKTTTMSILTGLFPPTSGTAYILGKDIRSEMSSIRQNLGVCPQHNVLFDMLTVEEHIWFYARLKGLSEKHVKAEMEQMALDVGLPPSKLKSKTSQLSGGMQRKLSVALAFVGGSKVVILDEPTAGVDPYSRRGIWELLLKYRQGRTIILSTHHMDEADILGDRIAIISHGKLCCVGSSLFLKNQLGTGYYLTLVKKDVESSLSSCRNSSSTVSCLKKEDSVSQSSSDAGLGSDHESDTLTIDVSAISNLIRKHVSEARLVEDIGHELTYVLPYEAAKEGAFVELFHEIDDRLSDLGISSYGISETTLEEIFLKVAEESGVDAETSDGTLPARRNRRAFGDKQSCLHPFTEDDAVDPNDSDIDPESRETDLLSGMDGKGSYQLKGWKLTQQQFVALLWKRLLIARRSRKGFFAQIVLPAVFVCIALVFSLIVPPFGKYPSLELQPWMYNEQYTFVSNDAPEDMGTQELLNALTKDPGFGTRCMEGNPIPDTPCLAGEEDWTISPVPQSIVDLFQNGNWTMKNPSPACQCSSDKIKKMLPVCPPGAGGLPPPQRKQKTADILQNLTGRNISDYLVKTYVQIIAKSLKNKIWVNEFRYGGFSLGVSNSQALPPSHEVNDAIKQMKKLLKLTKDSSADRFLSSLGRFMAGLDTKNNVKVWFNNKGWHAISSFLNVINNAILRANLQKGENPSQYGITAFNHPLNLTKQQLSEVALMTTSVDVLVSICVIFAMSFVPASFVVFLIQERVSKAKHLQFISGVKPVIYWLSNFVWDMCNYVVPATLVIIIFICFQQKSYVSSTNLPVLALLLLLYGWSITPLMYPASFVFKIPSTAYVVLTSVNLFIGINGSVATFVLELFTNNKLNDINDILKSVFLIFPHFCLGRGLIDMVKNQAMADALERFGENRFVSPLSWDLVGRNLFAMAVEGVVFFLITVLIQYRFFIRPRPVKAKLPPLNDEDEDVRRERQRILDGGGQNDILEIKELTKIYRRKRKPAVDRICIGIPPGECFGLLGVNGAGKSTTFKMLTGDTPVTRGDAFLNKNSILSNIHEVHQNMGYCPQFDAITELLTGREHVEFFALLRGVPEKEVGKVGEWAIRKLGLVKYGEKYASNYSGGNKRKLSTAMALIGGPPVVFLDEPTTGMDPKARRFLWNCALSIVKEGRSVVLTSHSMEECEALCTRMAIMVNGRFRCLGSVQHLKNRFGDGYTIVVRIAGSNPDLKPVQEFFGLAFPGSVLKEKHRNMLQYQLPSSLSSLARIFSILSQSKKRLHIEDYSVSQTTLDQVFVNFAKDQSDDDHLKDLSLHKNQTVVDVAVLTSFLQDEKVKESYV

`CCCCCCCC[C@H](NC(=O)[C@H](CCC(=O)O)NC(=O)[C@H](CC(N)=O)NC(=O)[C@H](CC(C)C)NC(=O)[C@H](CCCCN)NC(=O)[C@H](CCC(=O)O)NC(=O)[C@H](CCCNC(=N)N)NC(=O)[C@H](Cc1ccccc1)NC(=O)[C@H](CCC(=O)O)NC(=O)[C@H](CC(=O)O)NC(=O)[C@H](CC(C)C)NC(=O)[C@@H](NC(=O)[C@@H]1CCCN1C(C)=O)C(C)C)C(=O)N[C@@H](CC(C)C)C(=O)N[C@@H](CCC(=O)O)C(=O)N[C@@H](C)C(=O)N[C@@H](CC(C)C)C(=O)N[C@@H](CCCCN)C(=O)N[C@@H](CCC(N)=O)C(=O)N[C@@H](CCCCN)C(=O)N[C@@H](CC(C)C)C(=O)N[C@@H](CCCCN)C(N)=O` (Ac-PVLDEFREKLNE[Gly(octyl)]LEALKQKLK-NH2) yielded an IC50 in series [1] of 88 µM. For the same compound, the result in series [2], in series [4] and in series [5] was inactive. For the same compound, in series [3], the Activity entry was “Dose-dependent effect”.

`CCCCCCC[C@H](NC(=O)[C@H](CCC(=O)O)NC(=O)[C@H](CC(N)=O)NC(=O)[C@H](CC(C)C)NC(=O)[C@H](CCCCN)NC(=O)[C@H](CCC(=O)O)NC(=O)[C@H](CCCNC(=N)N)NC(=O)[C@H](CCCCCCC)NC(=O)[C@H](CCC(=O)O)NC(=O)[C@H](CC(=O)O)NC(=O)[C@H](CC(C)C)NC(=O)[C@@H](NC(=O)[C@@H]1CCCN1C(C)=O)C(C)C)C(=O)N[C@@H](CC(C)C)C(=O)N[C@@H](CCC(=O)O)C(=O)N[C@@H](C)C(=O)N[C@@H](CC(C)C)C(=O)N[C@@H](CCCCN)C(=O)N[C@@H](CCC(N)=O)C(=O)N[C@@H](CCCCN)C(=O)N[C@@H](CC(C)C)C(=O)N[C@@H](CCCCN)C(N)=O` (Ac-PVLDE[X1]REKLNE[X1]LEALKQKLK-NH2): the IC50 in series [1] was 44 µM. The compound further registered a concentration at 3 h in series [6] of 137 µM. In addition, the outcome in series [2], in series [4] and in series [5] was inactive.

On to `C=CCCCCC[C@H](NC(=O)[C@H](CCC(N)=O)NC(=O)[C@H](CCCCN)NC(=O)[C@H](CC(C)C)NC(=O)[C@H](C)NC(=O)[C@H](CCC(=O)O)NC(=O)[C@H](CC(C)C)NC(=O)[C@H](CCCCCC=C)NC(=O)[C@H](CCC(=O)O)NC(=O)[C@H](CC(N)=O)NC(=O)[C@H](CC(C)C)NC(=O)[C@H](CCCCN)NC(=O)[C@H](CCC(=O)O)NC(=O)[C@H](CCCNC(=N)N)NC(=O)[C@@H](CCCCCC=C)NC(=O)[C@H](CCC(=O)O)NC(=O)[C@H](CC(=O)O)NC(=O)[C@H](CC(C)C)NC(=O)[C@@H](NC(=O)[C@@H]1CCCN1C(C)=O)C(C)C)C(=O)N[C@@H](CC(C)C)C(=O)N[C@@H](CCCCN)C(N)=O` (Ac-PVLDE[dGly(6-heptenyl)]REKLNE[Ala(5-hexenyl)]LEALKQ[Ala(5-hexenyl)]LK-NH2), for which the response in series [7] was half-maximal at 1 µM (EC50). This compound also gave a 50% inhibitory concentration (IC50) in series [1] of 40 µM. This compound also displayed a concentration at 3 h in series [6] of 49 µM. Also, the result in series [2], in series [4] and in series [5] was inactive. Besides, in series [3], the Activity result was “Dose-dependent effect”.

In series [1], `C=CCCCCC[C@H](NC(=O)[C@H](CCC(=O)O)NC(=O)[C@H](CC(N)=O)NC(=O)[C@H](CC(C)C)NC(=O)[C@H](CCCCN)NC(=O)[C@H](CCC(=O)O)NC(=O)[C@H](CCCNC(=N)N)NC(=O)[C@@H](CCCCC=C)NC(=O)[C@H](CCC(=O)O)NC(=O)[C@H](CC(=O)O)NC(=O)[C@H](CC(C)C)NC(=O)[C@@H](NC(=O)[C@@H]1CCCN1C(C)=O)C(C)C)C(=O)N[C@@H](CC(C)C)C(=O)N[C@@H](CCC(=O)O)C(=O)N[C@@H](C)C(=O)N[C@@H](CC(C)C)C(=O)N[C@@H](CCCCN)C(=O)N[C@@H](CCC(N)=O)C(=O)N[C@@H](CCCCN)C(=O)N[C@@H](CC(C)C)C(=O)N[C@@H](CCCCN)C(N)=O` (Ac-PVLDE[dNle(6-vinyl)]REKLNE[Ala(5-hexenyl)]LEALKQKLK-NH2) showed an IC50 of 100 µM. Further, the outcome in series [2], in series [4] and in series [5] was inactive. Besides, the Activity entry in series [3] was “Dose-dependent effect”.

In turn, `C=CCCCCC[C@H](NC(=O)[C@H](CCC(=O)O)NC(=O)[C@H](CC(N)=O)NC(=O)[C@H](CC(C)C)NC(=O)[C@H](CCCCN)NC(=O)[C@H](CCC(=O)O)NC(=O)[C@H](CCCNC(=N)N)NC(=O)[C@@H](CCCCCC=C)NC(=O)[C@H](CCC(=O)O)NC(=O)[C@H](CC(=O)O)NC(=O)[C@H](CC(C)C)NC(=O)[C@H](CCCCCC=C)NC(=O)[C@@H]1CCCN1C(C)=O)C(=O)N[C@@H](CC(C)C)C(=O)N[C@@H](CCC(=O)O)C(=O)N[C@@H](C)C(=O)N[C@@H](CC(C)C)C(=O)N[C@@H](CCCCN)C(=O)N[C@@H](CCC(N)=O)C(=O)N[C@@H](CCCCN)C(=O)N[C@@H](CC(C)C)C(=O)N[C@@H](CCCCN)C(N)=O` (Ac-P[Ala(5-hexenyl)]LDE[dGly(6-heptenyl)]REKLNE[Ala(5-hexenyl)]LEALKQKLK-NH2) showed an EC50 in series [7] of 0.9 µM. Also, the half-inhibitory concentration (IC50) in series [1] turned out to be 21 µM. The concentration at 3 h in series [6] worked out at 55 µM. The outcome in series [2], in series [4] and in series [5] was inactive.

The record behind these values is ChEMBL document CHEMBL1629456, “ApoA-I mimetic peptides promote pre-β HDL formation in vivo causing remodeling of HDL and triglyceride accumulation at higher dose” (Bioorg Med Chem, 2010).
